# In ChEMBL document CHEMBL1142961, “Novel selective inhibitors of the zinc plasmodial aminopeptidase PfA-M1 as potential antimalarial agents” (J Med Chem, 2007):
# Assays:
# [1] = target: T1, Aminopeptidase N (Plasmodium falciparum FcB1/Columbia, UniProt O96935); assay: Inhibition of Plasmodium falciparum FcB1 M1 aminopeptidase
# T1 sequence (O96935 whole entry): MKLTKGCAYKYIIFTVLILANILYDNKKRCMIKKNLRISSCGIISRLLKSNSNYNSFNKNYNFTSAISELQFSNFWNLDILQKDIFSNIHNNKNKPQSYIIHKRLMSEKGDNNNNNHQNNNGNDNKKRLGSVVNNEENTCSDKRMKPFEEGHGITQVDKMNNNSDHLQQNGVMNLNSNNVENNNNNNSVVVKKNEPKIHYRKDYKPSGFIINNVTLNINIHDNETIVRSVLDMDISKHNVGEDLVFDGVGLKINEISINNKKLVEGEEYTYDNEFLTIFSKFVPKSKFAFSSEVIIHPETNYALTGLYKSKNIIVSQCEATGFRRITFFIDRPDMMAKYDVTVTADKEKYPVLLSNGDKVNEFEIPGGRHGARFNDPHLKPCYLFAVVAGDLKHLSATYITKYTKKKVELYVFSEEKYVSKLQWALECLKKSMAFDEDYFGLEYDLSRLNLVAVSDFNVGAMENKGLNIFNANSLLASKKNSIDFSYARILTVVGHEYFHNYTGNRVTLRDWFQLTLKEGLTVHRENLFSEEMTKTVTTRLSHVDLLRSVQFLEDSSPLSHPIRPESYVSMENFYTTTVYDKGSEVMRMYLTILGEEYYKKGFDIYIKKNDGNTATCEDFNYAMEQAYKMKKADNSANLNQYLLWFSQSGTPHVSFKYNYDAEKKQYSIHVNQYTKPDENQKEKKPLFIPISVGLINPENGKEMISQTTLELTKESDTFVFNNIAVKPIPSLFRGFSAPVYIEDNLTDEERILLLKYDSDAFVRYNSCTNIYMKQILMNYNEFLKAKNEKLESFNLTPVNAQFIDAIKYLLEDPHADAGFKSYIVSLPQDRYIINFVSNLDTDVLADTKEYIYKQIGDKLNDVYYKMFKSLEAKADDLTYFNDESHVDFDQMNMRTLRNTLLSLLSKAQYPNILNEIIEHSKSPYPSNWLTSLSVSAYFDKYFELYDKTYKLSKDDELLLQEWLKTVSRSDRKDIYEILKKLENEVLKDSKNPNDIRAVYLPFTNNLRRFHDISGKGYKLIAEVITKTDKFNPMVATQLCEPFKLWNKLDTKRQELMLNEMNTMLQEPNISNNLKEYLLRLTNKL
# Outline: (§1)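 Native enzyme purified from P. falciparum FcB1, diluted 10-fold in 25 mM Tris-HCl pH 7.4. Preincubated with inhibitor for 10 min at room temperature, then Leu-pNA substrate added (0.3 mM stock, Km 0.099 mM). Kinetics followed at 405 nm at room temperature. Initial velocities normalized to a no-inhibitor control. Single-point screen at 10 µM; IC50 from velocity versus inhibitor concentration curves. Bestatin used as reference.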
# [2] = target: T2, Aminopeptidase N (Plasmodium falciparum FcB1/Columbia) (UniProt O96935); assay: Inhibition of Plasmodium falciparum FcB1 M1 aminopeptidase at 10 uM; outline: as §1
# T2 sequence (whole entry): T1 sequence (O96935 whole entry)
# [3] = target: T3, Aminopeptidase N (Sus scrofa) (UniProt P15145); assay: Inhibition of pig kidney microsomal APN at 10 uM
# T3 sequence (whole entry): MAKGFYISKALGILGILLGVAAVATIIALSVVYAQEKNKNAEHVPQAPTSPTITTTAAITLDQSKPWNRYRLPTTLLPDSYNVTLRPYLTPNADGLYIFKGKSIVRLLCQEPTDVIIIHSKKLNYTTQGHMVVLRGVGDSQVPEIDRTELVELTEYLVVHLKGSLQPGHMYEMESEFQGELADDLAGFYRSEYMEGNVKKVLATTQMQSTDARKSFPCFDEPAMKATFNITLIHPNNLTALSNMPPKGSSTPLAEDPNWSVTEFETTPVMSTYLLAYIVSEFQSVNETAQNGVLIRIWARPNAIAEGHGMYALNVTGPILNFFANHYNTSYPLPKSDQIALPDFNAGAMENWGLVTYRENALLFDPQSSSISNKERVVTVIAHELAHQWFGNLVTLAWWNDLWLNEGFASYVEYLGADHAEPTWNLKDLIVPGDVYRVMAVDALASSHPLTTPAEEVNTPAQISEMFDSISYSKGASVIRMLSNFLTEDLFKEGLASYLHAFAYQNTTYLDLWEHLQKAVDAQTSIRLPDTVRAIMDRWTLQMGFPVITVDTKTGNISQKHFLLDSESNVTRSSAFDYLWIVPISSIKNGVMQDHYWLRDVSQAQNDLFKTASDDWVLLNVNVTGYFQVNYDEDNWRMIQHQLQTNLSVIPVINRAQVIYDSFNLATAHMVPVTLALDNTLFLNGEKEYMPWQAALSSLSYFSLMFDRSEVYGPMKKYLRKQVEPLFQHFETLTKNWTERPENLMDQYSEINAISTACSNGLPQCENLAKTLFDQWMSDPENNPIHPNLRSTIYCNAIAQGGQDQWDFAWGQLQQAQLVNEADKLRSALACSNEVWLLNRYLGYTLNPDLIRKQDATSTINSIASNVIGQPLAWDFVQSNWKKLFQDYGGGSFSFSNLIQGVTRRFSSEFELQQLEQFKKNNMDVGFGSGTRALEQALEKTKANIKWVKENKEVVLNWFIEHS
# Outline: (§2)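 Porcine kidney microsomal APN (ammonium sulfate suspension) diluted 600-fold in 25 mM Tris-HCl pH 7.4. Preincubated with inhibitor for 10 min at room temperature, then Leu-pNA added (0.3 mM stock). Hydrolysis followed at 405 nm at room temperature. Rates normalized to a no-inhibitor control. Single point at 10 µM; IC50 from concentration-velocity curves. Bestatin used as reference.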
# [4] = target: T4, Aminopeptidase N (Sus scrofa, UniProt P15145); assay: Inhibition of pig kidney microsomal APN; outline: as §2
# T4 sequence (P15145 whole entry): T3 sequence (whole entry)
# [5] = Stability in Zucker FA/FA rat plasma at 37degC; type: ADME, organism-based; conditions: read-out: Stability (converted)
# Outline: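 Compound at 100 µM final in male Zucker FA/FA rat plasma, stirred at 37 °C. Samples taken from 0 to 96 h, acidified with 0.14 M phosphoric acid and spiked with internal standard. Extracted three times with AcOEt and quantified by LC-MS-MS (MRM). Half-life derived.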
SMILES,IC50 [1] [nM],inhibition [2] [%],inhibition [3] [%],IC50 [4] [nM],half-life [5] [h]
CC(C)CC(C(=O)NO)C(=O)NCc1ccc(Cl)cc1 (stereo not given),904,90,99,–,–
O=C(NO)C(Cc1cccc(Oc2ccccc2)c1)C(=O)NCc1ccccc1 (stereo not given),164,96,79,> 10000,–
O=C(NO)C(Cc1ccccc1)C(=O)NCc1cccc2ccccc12 (stereo not given),107,–,–,–,–
O=C(NO)C(Cc1ccccc1)C(=O)N1CCc2ccccc2C1 (stereo not given),253,84,50,–,–
O=C(NO)C(Cc1cccc(Oc2ccccc2)c1)C(=O)N1CCC(Cc2ccccc2)CC1 (stereo not given),248,97,65,–,–
O=C(NO)C(Cc1cccc(Oc2ccccc2)c1)C(=O)NCc1ccc(Cl)cc1 (stereo not given),130,96,76,2530,–
CC(C)CC(C(=O)NO)C(=O)NCc1ccc(F)cc1 (stereo not given),3900,85,92,–,–
O=C(NO)C(Cc1ccccc1)C(=O)NCc1cccc(-c2ccccc2)c1 (stereo not given),1170,71,90,–,–
O=C(NO)C(Cc1ccccc1)C(=O)NCCCCc1ccccc1 (stereo not given),46,94,81,> 10000,–
O=C(NCc1ccc(F)cc1)c1cc2ccccc2n(O)c1=O,> 10000,–,–,> 10000,> 48
O=C(NO)C(Cc1cccc(Oc2ccccc2)c1)C(=O)NCCCCc1ccccc1 (stereo not given),225,96,84,–,–
O=C(NO)C(Cc1ccccc1)C(=O)NCCc1ccccc1 (stereo not given),1010,82,70,–,–
Cc1ccccc1CNC(=O)C(Cc1ccccc1)C(=O)NO (stereo not given),41,95,85,1310,–
O=C(NO)C(Cc1ccccc1)C(=O)N1CCN(Cc2ccccc2)CC1 (stereo not given),1760,75,21,–,–
CC(C)CC(C(=O)NO)C(=O)N1CCC(Cc2ccccc2)CC1 (stereo not given),406,100,68,–,–
O=C(NO)C(Cc1ccccc1)C(=O)NCc1ccccc1 (stereo not given),125,94,69,–,–
CC(C)CC(C(=O)NO)C(=O)NCCCCc1ccccc1 (stereo not given),1150,87,92,–,–
CC(C)CC(C(=O)NO)C(=O)NCCCc1ccccc1 (stereo not given),790,98,95,–,–
O=C(NO)C(Cc1ccccc1)C(=O)NCc1ccc(Cl)cc1 (stereo not given),170,93,80,–,–
CC(C)CC(C(=O)NO)C(=O)NCc1ccccc1 (stereo not given),495,19,39,–,–
O=C(NO)C(Cc1ccccc1)C(=O)NC1Cc2ccccc2C1 (stereo not given),1930,26,61,–,–
O=C(NO)C(Cc1ccccc1)C(=O)NCC(c1ccccc1)c1ccccc1 (stereo not given),5360,–,–,–,–
O=C(NO)C(Cc1cccc(Oc2ccccc2)c1)C(=O)NCCCc1ccccc1 (stereo not given),527,93,89,–,–
O=C(NO)/C(=C/c1ccccc1)C(=O)NCc1ccc(F)cc1,330,–,–,> 10000,–

SMILES,IC50 [1] [nM],inhibition [2] [%],inhibition [3] [%],IC50 [4] [nM],half-life [5] [h]
CC(C)CC(C(=O)NO)C(=O)NC1CCCc2ccccc21 (stereo not given),109,–,–,–,–
O=C(NO)C(Cc1ccccc1)C(=O)NCCCc1ccccc1 (stereo not given),125,94,84,–,–
CC(C)CC(C(=O)NO)C(=O)NCc1cccc(Oc2ccccc2)c1 (stereo not given),45,88,96,–,–
CC(C)CC(C(=O)NO)C(=O)NCCc1ccccc1 (stereo not given),885,74,105,–,–
O=C(NO)C(Cc1ccccc1)C(=O)NCc1cccc(Oc2ccccc2)c1 (stereo not given),2510,87,83,–,–
O=C(NO)C(Cc1cccc(Oc2ccccc2)c1)C(=O)NCc1ccc(C(F)(F)F)cc1 (stereo not given),231,102,84,–,–
O=C(NO)C(Cc1ccccc1)C(=O)N1CCC(Cc2ccccc2)CC1 (stereo not given),206,92,34,–,–
NC(C(=O)NO)C(=O)NC1Cc2ccccc2C1 (stereo not given),–,20,36,–,–
CC(C)CC(C(=O)NO)C(=O)N1CCN(Cc2ccccc2)CC1 (stereo not given),–,29,28,–,–
NC(C(=O)NO)C(=O)N1CCC(n2c(=O)[nH]c3ccccc32)CC1 (stereo not given),–,12,34,–,–
CC(C)CN(CCCCc1ccccc1)C(=O)C(N)C(=O)NO (stereo not given),–,37,-1,–,–
O=C(CC(=O)N(CCc1ccccc1)Cc1ccccc1)NO,–,5,32,–,–
CC(C)CC(C(=O)NO)C(=O)NCc1cccc2ccccc12 (stereo not given),91,–,–,8580,–
O=C(CC(=O)NCc1ccc(F)cc1)NO,–,6,16,–,–
O=C(CC(=O)NC1Cc2ccccc2C1)NO,–,-2,12,–,–
NC(C(=O)NO)C(=O)NCc1cccc(-c2ccccc2)c1 (stereo not given),–,35,62,–,–
O=C(NO)C(Cc1cccc(Oc2ccccc2)c1)C(=O)N1CCc2ccccc2C1 (stereo not given),966,100,84,–,–
CN(CCCNC(=O)C(Cc1ccccc1)C(=O)NO)c1ccccc1 (stereo not given),–,67,46,–,–
O=C(NO)C(Cc1cccc(Oc2ccccc2)c1)C(=O)N1CCC2(CC1)C(=O)NCN2c1ccccc1 (stereo not given),–,65,70,–,–
O=C(NCCCCc1ccccc1)c1cc2ccccc2n(O)c1=O,> 10000,–,–,> 10000,–
CN(Cc1ccccc1)C(=O)C(N)C(=O)NO (stereo not given),–,-1,29,–,–
O=C(NO)/C(=C\c1ccccc1)C(=O)NCCCCc1ccccc1,13,–,–,3240,–
CC(C)CC(C(=O)NO)C(=O)N(C)Cc1ccccc1 (stereo not given),–,23,37,–,–
O=C(CC(=O)NCc1ccc(C(F)(F)F)cc1)NO,–,1,40,–,–
